Read-outs that look alike come from different tables or passages of the source.

The target in one series is CYP 2C9 (Homo sapiens, UniProt P11712). Put plainly: CYP inhibition in human liver microsomes. The series is classed as in vitro ADME.
Series [1] in a line: Cell permeability across Caco-2 cell monolayer. The series is classed as in vitro ADME. Particulars: human. The method, boiled down:
(§1)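 Bidirectional transport of 2 μM test compound across Caco-2 monolayers at pH 7.4, in duplicate, with final DMSO below 1%. Plates were held 2 hr at 37°C, 5% CO2, saturated humidity, without shaking. Starting, donor and receiver solutions were analysed by LC/MS/MS. Lucifer yellow rejection after transport checked monolayer integrity.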

The next series concerns the target T1, CYP 2C8 (Homo sapiens, UniProt P10632).
T1 sequence (P10632 1-490): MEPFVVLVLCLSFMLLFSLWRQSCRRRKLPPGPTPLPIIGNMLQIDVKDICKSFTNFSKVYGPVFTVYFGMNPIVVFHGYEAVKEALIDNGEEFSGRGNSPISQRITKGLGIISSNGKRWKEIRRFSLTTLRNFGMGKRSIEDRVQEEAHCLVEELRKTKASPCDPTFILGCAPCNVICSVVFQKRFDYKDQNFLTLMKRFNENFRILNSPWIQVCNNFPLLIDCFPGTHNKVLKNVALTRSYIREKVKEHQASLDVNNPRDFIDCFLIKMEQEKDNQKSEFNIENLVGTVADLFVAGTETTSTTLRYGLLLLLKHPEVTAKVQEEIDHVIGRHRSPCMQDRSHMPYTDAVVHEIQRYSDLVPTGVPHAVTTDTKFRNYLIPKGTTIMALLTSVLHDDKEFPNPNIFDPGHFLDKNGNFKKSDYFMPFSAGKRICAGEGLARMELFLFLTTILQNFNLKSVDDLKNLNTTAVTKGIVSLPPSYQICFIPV
Put plainly: CYP inhibition in human liver microsomes. The class given is in vitro ADME.

Series [2] is described as follows: Cytotoxicity, CellTiter 96 assay in PBM cells. The class given is cell-based, human. To be noted: human, peripheral blood mononuclear (PBM) cells. In short, it runs like this: (§2)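 Colorimetric non-radioactive cell proliferation read-out (CellTiter 96). CC50 is the test compound concentration that inhibited cell growth by 50%.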
The target in a further series is T2, CYP 1A2 (Homo sapiens, UniProt P05177).
T2 sequence (P05177 1-516): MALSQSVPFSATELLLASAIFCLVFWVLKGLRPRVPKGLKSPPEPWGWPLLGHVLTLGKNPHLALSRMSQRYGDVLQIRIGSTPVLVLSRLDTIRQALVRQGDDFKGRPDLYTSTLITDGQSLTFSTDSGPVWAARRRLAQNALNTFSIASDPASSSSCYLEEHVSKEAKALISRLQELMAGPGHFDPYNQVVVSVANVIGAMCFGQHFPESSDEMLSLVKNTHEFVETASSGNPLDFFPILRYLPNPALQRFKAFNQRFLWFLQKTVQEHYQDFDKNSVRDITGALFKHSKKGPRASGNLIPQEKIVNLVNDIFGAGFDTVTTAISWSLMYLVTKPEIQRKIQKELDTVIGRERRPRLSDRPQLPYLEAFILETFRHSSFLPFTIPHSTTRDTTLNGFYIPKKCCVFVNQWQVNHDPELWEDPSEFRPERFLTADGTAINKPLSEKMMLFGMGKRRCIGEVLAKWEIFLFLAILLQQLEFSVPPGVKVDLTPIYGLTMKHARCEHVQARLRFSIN
Put plainly: CYP inhibition in human liver microsomes. The class given is in vitro ADME. In short, it runs like this: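 Known CYP450 probe substrates were incubated with human liver microsomes (0.05–0.2 mg/mL), 1 mM NADPH, 100 mM potassium phosphate pH 7.4 and 3 mM MgCl2 at 37°C, with or without 10 μM test compound, in duplicate. Reactions were quenched with a solution containing internal standards. Each substrate's signature metabolite was quantified by LC/MS/MS.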

Series [3] in a line: Liver microsome stability, human. The class given is in vitro ADME. In short, it runs like this: (§3)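 Test compound (1 μM), alone or with ritonavir at 0.3, 1 or 3 μM, was incubated with 1 mg/mL mouse or human liver microsomes in 100 mM potassium phosphate pH 7.4 with 5 mM MgCl2. NADPH (final 1 mM) started the reaction at 37°C. Aliquots at 0–90 min were quenched in ice-cold methanol, centrifuged, diluted 1:1 with water, and analysed by LC-MS/MS. Propranolol was the positive control.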

In another series the target is CYP 3A4 (Homo sapiens, UniProt P08684). Put plainly: CYP inhibition in human liver microsomes. The class given is in vitro ADME. To be noted: for CYP Inhibition (% at 10 μM) 3A4-M: midazolam substrate; for CYP Inhibition (% at 10 μM) 3A4-T: testosterone substrate.
Sequence of CYP 3A4 (P08684 whole entry): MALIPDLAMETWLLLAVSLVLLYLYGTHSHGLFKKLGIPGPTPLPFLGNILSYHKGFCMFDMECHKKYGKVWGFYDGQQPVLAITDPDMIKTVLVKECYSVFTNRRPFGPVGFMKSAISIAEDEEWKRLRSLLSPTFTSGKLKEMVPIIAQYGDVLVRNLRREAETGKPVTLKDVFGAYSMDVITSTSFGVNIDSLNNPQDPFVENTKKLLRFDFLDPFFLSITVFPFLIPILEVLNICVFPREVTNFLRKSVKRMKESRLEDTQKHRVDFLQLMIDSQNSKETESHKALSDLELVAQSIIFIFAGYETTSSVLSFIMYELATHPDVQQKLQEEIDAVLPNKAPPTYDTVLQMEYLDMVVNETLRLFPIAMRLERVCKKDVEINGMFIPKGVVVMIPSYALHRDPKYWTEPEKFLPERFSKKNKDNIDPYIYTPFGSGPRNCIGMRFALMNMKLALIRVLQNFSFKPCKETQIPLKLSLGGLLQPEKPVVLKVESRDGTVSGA
The test system of series [4] is HBV DNA replication in HepAD38 cells. The experiment in a line: Anti-HBV activity, 7-day assay in HepAD38 cells. The class given is cell-based, hepatitis B virus. To be noted: for EC50: read-out: Anti-HBV activity EC50; for EC90: read-out: Anti-HBV activity EC90.
Series [5] can be described thus: Cytotoxicity, CellTiter 96 assay in HepG2 cells. The series is classed as cell-based, human. Particulars: human, hepatocellular carcinoma (HepG2) cells. The method, boiled down:
as §2

Another series deals with CYP 2C19 (Homo sapiens, UniProt P33261). The experiment in a line: CYP inhibition in human liver microsomes. The class given is in vitro ADME.
Sequence of CYP 2C19 (P33261 whole entry): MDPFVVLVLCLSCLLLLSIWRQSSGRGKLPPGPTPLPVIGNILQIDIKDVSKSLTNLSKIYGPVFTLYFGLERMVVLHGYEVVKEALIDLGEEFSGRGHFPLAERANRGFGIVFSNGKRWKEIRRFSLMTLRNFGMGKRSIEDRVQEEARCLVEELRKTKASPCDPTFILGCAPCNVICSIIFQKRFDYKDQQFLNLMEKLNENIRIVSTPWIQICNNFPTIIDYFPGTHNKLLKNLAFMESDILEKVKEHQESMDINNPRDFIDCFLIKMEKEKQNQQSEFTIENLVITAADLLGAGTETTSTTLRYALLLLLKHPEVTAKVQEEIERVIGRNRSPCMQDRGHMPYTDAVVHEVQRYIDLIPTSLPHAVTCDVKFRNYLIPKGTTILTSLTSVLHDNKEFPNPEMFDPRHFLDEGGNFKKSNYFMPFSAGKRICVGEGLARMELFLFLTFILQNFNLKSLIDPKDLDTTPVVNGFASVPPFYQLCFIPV
Series [6] is described as follows: Cytotoxicity, CellTiter 96 assay in Vero cells. To be noted: African green monkey, kidney (Vero) cells. The series is classed as cell-based, African green monkey. In short, it runs like this: as §2
In a further series the target is CYP 2D6 (Homo sapiens, UniProt P10635). Put plainly: CYP inhibition in human liver microsomes. The series is classed as in vitro ADME.
Sequence of CYP 2D6 (P10635 whole entry): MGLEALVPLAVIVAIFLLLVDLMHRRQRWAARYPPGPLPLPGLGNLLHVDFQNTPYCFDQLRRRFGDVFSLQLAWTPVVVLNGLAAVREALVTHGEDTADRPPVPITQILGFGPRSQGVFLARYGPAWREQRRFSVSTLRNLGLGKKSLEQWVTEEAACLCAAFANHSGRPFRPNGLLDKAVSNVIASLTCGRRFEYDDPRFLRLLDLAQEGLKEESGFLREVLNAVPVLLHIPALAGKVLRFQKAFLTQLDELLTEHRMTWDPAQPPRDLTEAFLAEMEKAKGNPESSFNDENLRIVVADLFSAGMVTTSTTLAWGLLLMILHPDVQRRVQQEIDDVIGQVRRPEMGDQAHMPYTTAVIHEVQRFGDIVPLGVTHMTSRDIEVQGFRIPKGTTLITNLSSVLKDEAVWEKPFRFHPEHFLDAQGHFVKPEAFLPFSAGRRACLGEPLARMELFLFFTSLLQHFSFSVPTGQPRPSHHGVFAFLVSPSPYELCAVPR
Series [7] can be described thus: Cytotoxicity, CellTiter 96 assay in CEM cells. Particulars: human, T lymphoblast (CEM) cells. The series is classed as cell-based, human. The method, boiled down: as §2
For a further series, the target named is T3, CYP 2B6 (Homo sapiens, UniProt P20813).
T3 sequence (P20813 1-491): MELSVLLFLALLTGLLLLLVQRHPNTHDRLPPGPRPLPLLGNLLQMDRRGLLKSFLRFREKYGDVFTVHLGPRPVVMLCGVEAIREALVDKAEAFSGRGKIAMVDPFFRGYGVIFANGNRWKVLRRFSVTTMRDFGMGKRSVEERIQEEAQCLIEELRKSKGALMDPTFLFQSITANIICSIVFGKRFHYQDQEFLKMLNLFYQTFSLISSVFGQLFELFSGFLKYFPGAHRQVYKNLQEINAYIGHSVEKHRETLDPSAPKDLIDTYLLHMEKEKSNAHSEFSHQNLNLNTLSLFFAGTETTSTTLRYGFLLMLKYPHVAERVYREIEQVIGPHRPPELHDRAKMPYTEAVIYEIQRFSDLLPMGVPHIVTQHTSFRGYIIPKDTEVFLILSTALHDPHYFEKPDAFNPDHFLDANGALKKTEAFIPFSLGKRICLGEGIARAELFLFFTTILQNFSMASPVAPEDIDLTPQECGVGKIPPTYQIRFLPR
Put plainly: CYP inhibition in human liver microsomes. The series is classed as in vitro ADME.

A short description of series [8]: Liver microsome stability, mouse. The series is classed as in vitro ADME. The method, boiled down: as §3
For a further series, the system named is HBV. Particulars: humanized mouse model, in combination with entecavir; ref [7],[8]; cited from earlier work.
Another series deals with Caco-2 cell monolayer. Put plainly: Cell permeability across Caco-2 cell monolayer. The class given is in vitro ADME. In short, it runs like this: as §1
The test system of series [9] is human peripheral blood mononuclear (PBM) cells. The experiment in a line: Cytotoxicity, CellTiter 96 assay in PBM cells. The series is classed as cell-based. To be noted: read-out: Cytotoxicity CC50 PBM; PBM cells. The method, boiled down:
as §2

The test system of series [10] is human hepatocellular carcinoma (HepG2) cells. The experiment in a line: Cytotoxicity, CellTiter 96 assay in HepG2 cells. The class given is cell-based. To be noted: read-out: Cytotoxicity CC50 HepG2; HepG2 cells. In short, it runs like this:
as §2

The nature of the next series: Formation of glutathione. The class given is in vitro ADME. Particulars: human liver microsomes 1 mg/mL, 1 mM GSH, 60 min, 37°C.
The subject of series [11] is African green monkey kidney (Vero) cells. Put plainly: Cytotoxicity, CellTiter 96 assay in Vero cells. To be noted: read-out: Cytotoxicity CC50 Vero; Vero cells. The series is classed as cell-based. In short, it runs like this:
as §2

The test system of series [12] is human T lymphoblast (CEM) cells. The experiment in a line: Cytotoxicity, CellTiter 96 assay in CEM cells. The series is classed as cell-based. Particulars: read-out: Cytotoxicity CC50 CEM; CEM cells. The method, boiled down:
as §2

The next series addresses hERG (Homo sapiens, UniProt Q12809). Put plainly: hERG inhibition, automated patch clamp in CHO cells. The class given is cell-based. Particulars: room temperature. The method, boiled down: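 Test article was applied at concentrations up to 10 μM, with n ≥ 3 per compound.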
[13] abbreviates: Hepatitis B virus, HePAD38, 168 h.
Where [14] appears, read: HepAD38 cells, 7-day assay, HBV DNA.

Sequence of CYP 2C9 (P11712 whole entry): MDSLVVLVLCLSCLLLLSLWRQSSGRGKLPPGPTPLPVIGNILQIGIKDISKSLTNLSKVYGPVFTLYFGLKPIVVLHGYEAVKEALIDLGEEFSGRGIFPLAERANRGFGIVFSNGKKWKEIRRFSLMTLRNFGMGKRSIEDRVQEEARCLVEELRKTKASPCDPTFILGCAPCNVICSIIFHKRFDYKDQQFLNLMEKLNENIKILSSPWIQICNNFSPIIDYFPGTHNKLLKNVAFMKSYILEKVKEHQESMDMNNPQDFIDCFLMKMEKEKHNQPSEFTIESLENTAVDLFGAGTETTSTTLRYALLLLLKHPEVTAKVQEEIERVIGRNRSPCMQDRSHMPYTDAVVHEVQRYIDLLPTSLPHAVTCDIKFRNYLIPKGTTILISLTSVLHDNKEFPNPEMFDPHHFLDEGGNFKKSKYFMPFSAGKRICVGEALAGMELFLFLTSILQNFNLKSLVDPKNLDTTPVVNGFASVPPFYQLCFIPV
Sequence of hERG (Q12809 whole entry): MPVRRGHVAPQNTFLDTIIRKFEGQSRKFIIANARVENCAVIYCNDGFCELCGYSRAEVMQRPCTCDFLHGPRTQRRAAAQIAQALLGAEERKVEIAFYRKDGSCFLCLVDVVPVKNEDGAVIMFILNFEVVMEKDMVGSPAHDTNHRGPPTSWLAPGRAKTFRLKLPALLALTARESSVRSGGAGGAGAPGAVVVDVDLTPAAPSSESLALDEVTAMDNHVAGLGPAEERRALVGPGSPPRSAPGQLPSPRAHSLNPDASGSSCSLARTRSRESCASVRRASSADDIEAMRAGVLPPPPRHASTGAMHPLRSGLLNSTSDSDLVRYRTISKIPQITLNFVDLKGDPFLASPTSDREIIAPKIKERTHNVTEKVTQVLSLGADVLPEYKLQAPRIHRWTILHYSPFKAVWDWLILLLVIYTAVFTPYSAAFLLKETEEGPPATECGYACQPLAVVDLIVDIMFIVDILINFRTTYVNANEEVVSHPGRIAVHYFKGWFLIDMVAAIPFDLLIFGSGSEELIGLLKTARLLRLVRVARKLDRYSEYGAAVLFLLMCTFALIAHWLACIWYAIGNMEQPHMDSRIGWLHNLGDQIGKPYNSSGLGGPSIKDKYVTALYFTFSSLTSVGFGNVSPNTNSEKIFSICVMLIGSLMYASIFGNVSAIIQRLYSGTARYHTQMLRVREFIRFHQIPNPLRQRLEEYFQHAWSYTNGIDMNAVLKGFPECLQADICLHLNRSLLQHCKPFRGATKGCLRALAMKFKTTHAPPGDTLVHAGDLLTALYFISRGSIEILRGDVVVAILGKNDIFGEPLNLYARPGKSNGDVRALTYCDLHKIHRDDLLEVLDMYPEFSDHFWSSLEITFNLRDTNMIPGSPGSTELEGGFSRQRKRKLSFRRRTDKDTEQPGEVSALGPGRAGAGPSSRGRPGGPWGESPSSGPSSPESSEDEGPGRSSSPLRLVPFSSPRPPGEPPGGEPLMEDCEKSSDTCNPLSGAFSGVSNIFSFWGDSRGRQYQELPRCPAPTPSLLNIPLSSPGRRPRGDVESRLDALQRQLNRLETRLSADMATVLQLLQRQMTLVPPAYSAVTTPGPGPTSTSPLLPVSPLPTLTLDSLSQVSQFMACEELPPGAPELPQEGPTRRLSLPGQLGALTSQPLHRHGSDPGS

Turning to `C#CCn1c(C)c(C(=O)C(=O)NC(C)(C)C#C)c(C)c1C(=O)Nc1ccc(F)c(F)c1` [Compound 10a, N-(3,4-Difluorophenyl)-3,5-dimethyl-4-(2-((2-methylbut-3-yn-2-yl)amino)-2-oxoacetyl)-1-(prop-2-yn-1-yl)-1H-pyrrole-2-carboxamide], the “CYP Inhibition (% at 10 μM) 2C9” value at CYP 2C9 is recorded as 40%. Moreover, the Papp A→B at 2 h, 2 μM in series [1] (Caco-2, pH 7.4) was found to be 33.5 ×10⁻⁶ cm/s. For the same compound, the Papp B→A at 2 h, 2 μM in [1] (Caco-2, pH 7.4) worked out at 10.9 ×10⁻⁶ cm/s. Also, the recovery at 2 h, 2 μM in [1] (Caco-2, pH 7.4, Mean Recovery % A-B, Caco-2, A-B) is 100%; in [1] (Caco-2, pH 7.4, Mean Recovery % B-A, Caco-2, B-A), 74.6%. Also, on CYP 2C8, the “CYP Inhibition (% at 10 μM) 2C8” value was found to be 95%. Moreover, the CC50 in series [2], in series [5], in series [6] and in series [7] was greater than 100 µM each time. The “CYP Inhibition (% at 10 μM) 1A2” value on CYP 1A2 came out at 9%. Further, the “fold improvement of half-life on co-incubation with ritonavir” value is given as “two-fold” in [3] (human liver microsomes, ritonavir at ratios up to 1/3) and 45 fold in [8] (mouse liver microsomes, ritonavir at ratios up to 1/3). Further, the half-life at 1 μM in series [3] (human, human liver microsomes, pH 7.4) came to 9 min; in [8] (mouse, mouse liver microsomes, pH 7.4), 2.4 min. In addition, the “CYP Inhibition (% at 10 μM) 3A4-M” value at CYP 3A4 worked out at 40%. Also, the “CYP Inhibition (% at 10 μM) 3A4-T” value at CYP 3A4 came out at 40%. Besides, the half-maximal effective concentration (EC50) in series [4] (setting [13]) was found to be 0.02 ± 0.03 nM. For the same compound, in series [4] (setting [13]), the EC90 was 0.0016 ± 0.0008 µM. For the same compound, at CYP 2C19, the “CYP Inhibition (% at 10 μM) 2C19” value is listed as 34%. Moreover, the “CYP Inhibition (% at 10 μM) 2D6” value on CYP 2D6 is reported as 8%. Also, at CYP 2B6, the “CYP Inhibition (% at 10 μM) 2B6” value came out at 5%.

For `C#CCNC(=O)C(=O)c1c(C)c(C(=O)Nc2ccc(F)c(F)c2)n(C)c1C` [GLP-26, reference compound], the “CYP Inhibition (% at 10 μM) 2C9” value on CYP 2C9 came out at 11.7%. In addition, the antiviral response entry in the series on HBV was “sustained antiviral response up to 12 weeks post treatment”. In addition, the “Permeability A-B” value with Caco-2 cell monolayer (Caco-2, 2 μM, pH 7.4, 2 hr, A-B) is on record as 23.5 10^−6 cm/s. Moreover, in the series on Caco-2 cell monolayer (Caco-2, 2 μM, pH 7.4, 2 hr, B-A), the “Permeability B-A” value is recorded as 22.8 10^−6 cm/s. Also, the “Mean Recovery % A-B” value with Caco-2 cell monolayer (Caco-2, A-B) turned out to be 86.3%. Further, the “Mean Recovery % B-A” value in the series on Caco-2 cell monolayer (Caco-2, B-A) is 98.7%. The “CYP Inhibition (% at 10 μM) 2C8” value on CYP 2C8 was found to be 54%. The CC50 in [9] was greater than 100 µM; in [10], greater than 100 µM; in series [11], 46 ± 30 µM; in series [12], greater than 100 µM. In addition, on CYP 1A2, the “CYP Inhibition (% at 10 μM) 1A2” value is −9.6%. Further, the “Liver microsome stability t1/2 Human” value in series [3] (human liver microsomes 1 mg/mL, compound alone) is listed as greater than 60 min. For the same compound, the “CYP Inhibition (% at 10 μM) 3A4-M” value on CYP 3A4 was −7.2%. The “CYP Inhibition (% at 10 μM) 3A4-T” value at CYP 3A4 came out at 8.3%. Further, the EC50 in series [4] (setting [14]) stood at 4.6 ± 2 nM. Moreover, the EC90 in [4] (setting [14]) came to 0.0168 ± 0.0071 µM. Further, the “GSH % Reactive metabolites at 25 μM” value in “Formation of glutathione” was 0.8%. The “CYP Inhibition (% at 10 μM) 2C19” value at CYP 2C19 was found to be 15.9%. In addition, the “CYP Inhibition (% at 10 μM) 2D6” value on CYP 2D6 is on record as 9.5%. Besides, the “CYP Inhibition (% at 10 μM) 2B6” value on CYP 2B6 is −1.6%. Moreover, the “Liver microsome stability t1/2 Mouse” value in series [8] (mouse liver microsomes 1 mg/mL, compound alone) was found to be 41 min. Also, on hERG, the “hERG % Inhibition at 10 μM” value is 46.6%.

(Values after publication PMC10765384 (Bioorganic chemistry, 2023).)
